Data from ChEMBL document CHEMBL1255409, “In vitro activity of ceftaroline against 623 diverse strains of anaerobic bacteria” (2010).
≈ marks a conversion by molar mass, not a printed value.

Tests used:
Assay type in all cases: functional
Anaerococcus octavius = assay: Antimicrobial activity against Anaerococcus octavius under anaerobic conditions after 44 hrs by CLSI-M11-47 protocol based agar dilution method
Outline: (§1)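 Reference agar dilution per CLSI M11-A7 with plates made on test day. Clinical isolates were stored at −70°C in 20% skim milk, subcultured twice, and 48-h cell paste was suspended in brucella broth to 0.5 McFarland. About 10^5 CFU/spot was applied with a Steers replicator. Plates were incubated 44 h at 37°C anaerobically. MIC was the lowest concentration giving complete inhibition or marked growth reduction versus the drug-free control.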

Fusobacterium mortiferum = assay: Antimicrobial activity against Fusobacterium mortiferum under anaerobic conditions after 44 hrs by CLSI-M11-47 protocol based agar dilution method; outline: as §1
Prevotella oris = assay: Antimicrobial activity against Prevotella oris under anaerobic conditions after 44 hrs by CLSI-M11-47 protocol based agar dilution method; details: Segatella oris
Outline: (§2)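 Clinical isolates were stored at −70°C in 20% skim milk and identified phenotypically or by partial 16S rRNA sequencing. Each strain was subcultured twice from frozen stock. Cell paste from 48-h cultures was suspended in brucella broth to a 0.5 McFarland standard. About 10^5 CFU per spot were applied by Steers replicator to agar dilution plates prepared on the day of testing. Plates were incubated 44 h at 37°C in an anaerobic chamber. MIC was taken as the lowest concentration giving complete inhibition or marked reduction of growth versus the drug-free control.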

Bacteroides fragilis = assay: Antimicrobial activity against Bacteroides fragilis spp. under anaerobic conditions after 44 hrs by CLSI-M11-47 protocol based agar dilution method; outline: as §1
Parabacteroides merdae = assay: Antimicrobial activity against Bacteroides merdae under anaerobic conditions after 44 hrs by CLSI-M11-47 protocol based agar dilution method; outline: as §1
Eggerthella lenta = assay: Antimicrobial activity against Eggerthella lenta under anaerobic conditions after 44 hrs by CLSI-M11-47 protocol based agar dilution method; outline: as §1
Cutibacterium acnes = assay: Antimicrobial activity against Propionibacterium acnes under anaerobic conditions after 44 hrs by CLSI-M11-47 protocol based agar dilution method; outline: as §2
[1] = test system: Peptostreptococcus stomatis; assay: Antimicrobial activity against Peptostreptococcus stomatis under anaerobic conditions after 44 hrs by CLSI-M11-47 protocol based agar dilution method; outline: as §2
Propionibacterium avidum = assay: Antimicrobial activity against Propionibacterium avidum under anaerobic conditions after 44 hrs by CLSI-M11-47 protocol based agar dilution method; details: Cutibacterium avidum; outline: as §2
Clostridium subterminale = assay: Antimicrobial activity against Clostridium subterminale under anaerobic conditions after 44 hrs by CLSI-M11-47 protocol based agar dilution method; outline: as §1
[2] = test system: Peptostreptococcus anaerobius; assay: Antimicrobial activity against Peptostreptococcus anaerobius under anaerobic conditions after 44 hrs by CLSI-M11-47 protocol based agar dilution method; outline: as §2
Lacrimispora sphenoides = assay: Antimicrobial activity against Clostridium sphenoides under anaerobic conditions after 44 hrs by CLSI-M11-47 protocol based agar dilution method; outline: as §1
Eubacterium limosum = assay: Antimicrobial activity against Eubacterium limosum under anaerobic conditions after 44 hrs by CLSI-M11-47 protocol based agar dilution method; outline: as §1
Phocaeicola vulgatus = assay: Antimicrobial activity against Bacteroides vulgatus under anaerobic conditions after 44 hrs by CLSI-M11-47 protocol based agar dilution method; outline: as §1
Clostridium butyricum = assay: Antimicrobial activity against Clostridium butyricum under anaerobic conditions after 44 hrs by CLSI-M11-47 protocol based agar dilution method
Veillonella = assay: Antimicrobial activity against Veillonella spp. under anaerobic conditions after 44 hrs by CLSI-M11-47 protocol based agar dilution method; outline: as §2
Lacticaseibacillus casei = assay: Antimicrobial activity against Lactobacillus casei under anaerobic conditions after 44 hrs by CLSI-M11-47 protocol based agar dilution method; outline: as §2
Fusobacterium varium = assay: Antimicrobial activity against Fusobacterium varium under anaerobic conditions after 44 hrs by CLSI-M11-47 protocol based agar dilution method; outline: as §2
[3] = test system: Enterocloster clostridioformis; assay: Antimicrobial activity against Clostridium clostridioforme under anaerobic conditions after 44 hrs by CLSI-M11-47 protocol based agar dilution method; outline: as §1
Clostridium glycolicum = assay: Antimicrobial activity against Clostridium glycolicum under anaerobic conditions after 44 hrs by CLSI-M11-47 protocol based agar dilution method; details: Terrisporobacter glycolicus; outline: as §1
[4] = test system: Clostridium celerecrescens; assay: Antimicrobial activity against Clostridium celerecrescens under anaerobic conditions after 44 hrs by CLSI-M11-47 protocol based agar dilution method; details: Lacrimispora celerecrescens; outline: as §1
Bacteroides ovatus = assay: Antimicrobial activity against Bacteroides ovatus under anaerobic conditions after 44 hrs by CLSI-M11-47 protocol based agar dilution method; outline: as §1
Clostridioides difficile = assay: Antimicrobial activity against Clostridium difficile under anaerobic conditions after 44 hrs by CLSI-M11-47 protocol based agar dilution method; outline: as §1
Prevotella buccae = assay: Antimicrobial activity against Prevotella buccae under anaerobic conditions after 44 hrs by CLSI-M11-47 protocol based agar dilution method; details: Segatella buccae; outline: as §2
Eubacterium contortum = assay: Antimicrobial activity against Eubacterium contortum under anaerobic conditions after 44 hrs by CLSI-M11-47 protocol based agar dilution method; details: Faecalicatena contorta; outline: as §1
Peptoniphilus harei = assay: Antimicrobial activity against Peptoniphilus harei under anaerobic conditions after 44 hrs by CLSI-M11-47 protocol based agar dilution method; outline: as §2
[5] = test system: Paeniclostridium sordellii; assay: Antimicrobial activity against Clostridium sordellii under anaerobic conditions after 44 hrs by CLSI-M11-47 protocol based agar dilution method; details: Paraclostridium sordellii; outline: as §1
Clostridium hathewayi = assay: Antimicrobial activity against Clostridium hathewayi under anaerobic conditions after 44 hrs by CLSI-M11-47 protocol based agar dilution method; details: Hungatella hathewayi; outline: as §1
Actinomyces israelii = assay: Antimicrobial activity against Actinomyces israelii under anaerobic conditions after 44 hrs by CLSI-M11-47 protocol based agar dilution method; outline: as §1
Prevotella disiens = assay: Antimicrobial activity against Prevotella disiens under anaerobic conditions after 44 hrs by CLSI-M11-47 protocol based agar dilution method; outline: as §2
Bacteroides caccae = assay: Antimicrobial activity against Bacteroides caccae under anaerobic conditions after 44 hrs by CLSI-M11-47 protocol based agar dilution method; outline: as §1
[6] = test system: Peptoniphilus asaccharolyticus; assay: Antimicrobial activity against Peptoniphilus asaccharolyticus under anaerobic conditions after 44 hrs by CLSI-M11-47 protocol based agar dilution method; outline: as §2

Cc1ncc([N+](=O)[O-])n1CCO [METRONIDAZOLE]
MIC50 (Anaerococcus octavius): 1 µg/mL (≈ 5.84 µM)
MIC90 (Anaerococcus octavius): 4 µg/mL (≈ 23.4 µM)
MIC50 (Fusobacterium mortiferum): 0.5 µg/mL (≈ 2.92 µM)
MIC90 (Fusobacterium mortiferum): 1 µg/mL (≈ 5.84 µM)
MIC50 (Prevotella oris): 0.5 µg/mL (≈ 2.92 µM)
MIC90 (Prevotella oris): 2 µg/mL (≈ 11.7 µM)
MIC50 (Bacteroides fragilis): 1 µg/mL (≈ 5.84 µM)
MIC90 (Bacteroides fragilis): 2 µg/mL (≈ 11.7 µM)
MIC50 (Parabacteroides merdae): 1 µg/mL (≈ 5.84 µM)
MIC90 (Parabacteroides merdae): 2 µg/mL (≈ 11.7 µM)
MIC50 (Eggerthella lenta): 1 µg/mL (≈ 5.84 µM)
MIC90 (Eggerthella lenta): 1 µg/mL (≈ 5.84 µM)
MIC50 (Cutibacterium acnes): > 32 µg/mL
MIC90 (Cutibacterium acnes): > 32 µg/mL
MIC50 [1]: 0.5 µg/mL (≈ 2.92 µM)
MIC90 [1]: 1 µg/mL (≈ 5.84 µM)
MIC50 (Propionibacterium avidum): > 32 µg/mL
MIC90 (Propionibacterium avidum): > 31 µg/mL
MIC50 (Clostridium subterminale): 0.5 µg/mL (≈ 2.92 µM)
MIC90 (Clostridium subterminale): 4 µg/mL (≈ 23.4 µM)
MIC50 [2]: 0.5 µg/mL (≈ 2.92 µM)
MIC90 [2]: 1 µg/mL (≈ 5.84 µM)
MIC50 (Lacrimispora sphenoides): 0.5 µg/mL (≈ 2.92 µM)
MIC90 (Lacrimispora sphenoides): 4 µg/mL (≈ 23.4 µM)
MIC50 (Eubacterium limosum): 0.5 µg/mL (≈ 2.92 µM)
MIC90 (Eubacterium limosum): 1 µg/mL (≈ 5.84 µM)
MIC50 (Phocaeicola vulgatus): 1 µg/mL (≈ 5.84 µM)
MIC90 (Phocaeicola vulgatus): 2 µg/mL (≈ 11.7 µM)
MIC50 (Clostridium butyricum): 0.5 µg/mL (≈ 2.92 µM)
MIC90 (Clostridium butyricum): 4 µg/mL (≈ 23.4 µM)
MIC50 (Veillonella): 2 µg/mL (≈ 11.7 µM)
MIC90 (Veillonella): 8 µg/mL (≈ 46.7 µM)
MIC50 (Lacticaseibacillus casei): > 64 µg/mL
MIC90 (Lacticaseibacillus casei): > 64 µg/mL
MIC50 (Fusobacterium varium): 0.25 µg/mL (≈ 1.46 µM)
MIC90 (Fusobacterium varium): 0.5 µg/mL (≈ 2.92 µM)
MIC50 [3]: 0.06 µg/mL (≈ 0.351 µM)
MIC90 [3]: 0.25 µg/mL (≈ 1.46 µM)
MIC50 (Clostridium glycolicum): 0.5 µg/mL (≈ 2.92 µM)
MIC90 (Clostridium glycolicum): 4 µg/mL (≈ 23.4 µM)
MIC50 [4]: 0.5 µg/mL (≈ 2.92 µM)
MIC90 [4]: 4 µg/mL (≈ 23.4 µM)
MIC50 (Bacteroides ovatus): 1 µg/mL (≈ 5.84 µM)
MIC90 (Bacteroides ovatus): 2 µg/mL (≈ 11.7 µM)
MIC50 (Clostridioides difficile): 0.5 µg/mL (≈ 2.92 µM)
MIC90 (Clostridioides difficile): 4 µg/mL (≈ 23.4 µM)
MIC50 (Prevotella buccae): 0.5 µg/mL (≈ 2.92 µM)
MIC90 (Prevotella buccae): 1 µg/mL (≈ 5.84 µM)
MIC50 (Eubacterium contortum): 0.5 µg/mL (≈ 2.92 µM)
MIC90 (Eubacterium contortum): 1 µg/mL (≈ 5.84 µM)
MIC50 (Peptoniphilus harei): 1 µg/mL (≈ 5.84 µM)
MIC90 (Peptoniphilus harei): 4 µg/mL (≈ 23.4 µM)
MIC50 [5]: 0.5 µg/mL (≈ 2.92 µM)
MIC90 [5]: 4 µg/mL (≈ 23.4 µM)
MIC50 (Clostridium hathewayi): 0.06 µg/mL (≈ 0.351 µM)
MIC90 (Clostridium hathewayi): 0.25 µg/mL (≈ 1.46 µM)
MIC50 (Actinomyces israelii): > 32 µg/mL
MIC90 (Actinomyces israelii): > 32 µg/mL
MIC50 (Prevotella disiens): 0.5 µg/mL (≈ 2.92 µM)
MIC90 (Prevotella disiens): 2 µg/mL (≈ 11.7 µM)
MIC50 (Bacteroides caccae): 1 µg/mL (≈ 5.84 µM)
MIC90 (Bacteroides caccae): 2 µg/mL (≈ 11.7 µM)
MIC50 [6]: 1 µg/mL (≈ 5.84 µM)
MIC90 [6]: 1 µg/mL (≈ 5.84 µM)
